One data set relates to Cardiomyocytes. Nature of the data set: Cytotoxicity on primary cardiomyocytes. The data set is classed as cell-based, mice. The note with it: read-out: CC50 Vero/CM, cardiomyocytes, 72 h, resazurin. In outline: (§1)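 Heart muscle cells were enzymatically isolated from mouse embryo myocardia and grown in DMEM with 2.5 mM CaCl2, 2% chick embryo extract, 7% FBS and 1 mM L-glutamine. Seeded 7 × 10^4/well, cultured 24 h, then treated 72 h at 100 to 3.7 μM, with or without 30 μM heme. Resazurin 0.005% for 4 h, fluorescence at 530/600 nm. CC50 fitted against untreated control. Triplicates.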
(In general: The colour change of resazurin is a common sign of viable cells or microbes.)

A short description of data set [1]: Cytotoxicity on primary cardiomyocytes. The data set is classed as cell-based, mice. The note with it: mouse, primary embryonic cardiomyocytes. In outline:
as §1

For data set [2], the system named is T. cruzi Y trypomastigotes. The data set is described as follows: Trypomastigote viability. The data set is classed as cell-based, Trypanosoma cruzi. The note with it: 30 μM compound, 24 h, with vs without 30 μM hemin. In outline: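 Culture-derived Y-strain trypomastigotes were collected from infected Vero supernatants at 4 dpi. Parasites (2 × 10^6/100 μl) incubated 24 h at 37 °C in RPMI 1640 with 30 μM test compound, with or without 30 μM hemin. […] Viability read by resazurin (0.005%) fluorescence at 530/600 nm. Percentage death calculated against the matching untreated or hemin-only control.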

For the next data set, the system named is T. cruzi Y amastigotes. Nature of the data set: Intracellular amastigotes in infected cardiomyocytes. Particulars: Trypanosoma cruzi, Cardiomyocyte, 72 h, read-out: Percentage of amastigote growth inhibition, 72 h of treatment with 10 μM of compounds. Type of data set: cell-based.
A further data set has as its system Vero cells. Nature of the data set: Cytotoxicity on Vero cells. Type of data set: cell-based. In outline:
(§2)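 Vero cells kept in RPMI 1640 with 10% FBS at 37 °C, 5% CO2, seeded 1.5 × 10^4/well and cultured 24 h. Treated 72 h at 100 to 3.7 μM, with or without 30 μM heme in medium. Resazurin (0.005%) added for 4 h at 37 °C, fluorescence read at 530/600 nm. CC50 fitted from dose-response versus untreated control. Triplicates.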

Data set [3] is described as follows: Cytotoxicity on Vero cells. The data set is classed as cell-based. Particulars: African green monkey. In outline:
as §2

Data set [4] relates to T. cruzi Y epimastigote forms. Nature of the data set: Epimastigote growth inhibition. The data set is classed as cell-based. The note with it: Trypanosoma cruzi, 72 h, read-out: IC50 (Concentration that inhibits the growth of 50% of T. cruzi Y epimastigote forms within 72 h), 72 h, in the presence of 150 μM of heme, Probit. In outline:
(§3)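 Log-phase Y-strain epimastigotes (5 × 10^5/mL) treated 72 h at 28 °C in BHI with folic acid, 150 μM hemin and 10% FBS, at 50, 25 and 12.5 μM. Final DMSO ≤1%. Counted in a Neubauer chamber, with motility and morphology as viability criteria. IC50 derived by probit. Selectivity index taken as cardiomyocyte CC50 divided by epimastigote IC50.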

A short description of data set [5]: Epimastigote growth inhibition. The data set is classed as cell-based. Particulars: Trypanosoma cruzi. In outline: as §3

From paper PMC4971285 (International Journal for Parasitology: Drugs and Drug …, 2016) come the findings set out here.

By inhibition of growth is commonly meant the relative decrease from the control value, in per cent.

The structures appear in SMILES notation. Where two headings read alike, the source gives them in different places. Some results are limits rather than exact numbers.

Take `O=C(Cn1ccnc1[N+](=O)[O-])NCc1ccccc1` [Bz, benznidazole, reference compound]: the CC50 is above 100 µM in the data set with Cardiomyocytes (medium without heme); above 100 µM in the data set on Cardiomyocytes (with 30 μM of heme); above 100 µM with Vero cells (read-out: CC50 Vero/CM, medium without heme, 72 h, resazurin); above 100 µM with Vero cells (read-out: CC50 Vero/CM, with 30 μM of heme, 72 h, resazurin). In addition, the CC50 at 72 h in data set [1] and in data set [3] was above 100 µM in each case. In addition, the “increase in activity (death of trypomastigote forms) by combination with hemin” value in data set [2] is given as “about 1.3 fold”. For the same molecule, the inhibition of growth at 10 µM in the data set with T. cruzi Y amastigotes amounted to 99.8 ± 0.4%. Besides, the IC50 in data set [4] was found to be 5.6 ± 0.05 µM. For the same molecule, the selectivity ratio at 72 h in data set [5] was above 17.9.

In the case of `N#Cc1cnc2ccc(Cl)cc2c1Nc1ccccc1` [Compound 1a, 6-chloro-4-(phenylamino)quinoline-3-carbonitrile], the CC50 at 72 h in data set [1] and in data set [3] was above 100 µM in each case. The “increase in activity (death of trypomastigote forms) by combination with hemin” value in data set [2] is listed as around 1.6 fold. In addition, the inhibition of growth at 10 µM in the data set with T. cruzi Y amastigotes amounted to 45.5 ± 9%. Besides, the IC50 in data set [4] was 17.6 ± 6.1 µM. Besides, the selectivity ratio at 72 h in data set [5] was above 5.68.

Consider `N#Cc1cnc2ccc(Cl)cc2c1Nc1cccc(F)c1` [Compound 1b, 6-chloro-4-(3’-fluorophenylamino)quinoline-3-carbonitrile], for which the CC50 at 72 h worked out at 67 ± 11.6 µM in data set [1] and 69 ± 22 µM in data set [3]. In addition, in the data set on T. cruzi Y amastigotes, the inhibition of growth at 10 µM amounted to 53.2 ± 10%. Further, the IC50 in data set [4] amounted to 16.6 ± 0.2 µM. Besides, in data set [5], the selectivity ratio at 72 h is 4.

Regarding `N#Cc1cnc2ccc(Cl)cc2c1Nc1ccc(F)cc1` [Compound 1c, 6-chloro-4-(4’-fluorophenylamino)quinoline-3-carbonitrile], the CC50 at 72 h in data set [1] and in data set [3] was above 100 µM each time. In the data set on T. cruzi Y amastigotes, the inhibition of growth at 10 µM came to 52.5 ± 6%. Besides, in data set [4], the IC50 worked out at 8.8 ± 1.3 µM. In addition, in data set [5], the selectivity ratio at 72 h was above 11.4.

For `N#Cc1cnc2ccc(Cl)cc2c1Nc1ccccc1Cl` [Compound 1d, 6-chloro-4-(2’-chlorophenylamino)quinoline-3-carbonitrile], the CC50 at 72 h worked out at 47.7 ± 13 µM in data set [1] and 64 ± 12.5 µM in data set [3]. For the same molecule, the inhibition of growth at 10 µM in the data set with T. cruzi Y amastigotes is 57.6 ± 8%. Also, the IC50 in data set [4] worked out at 40 ± 13.7 µM. For the same molecule, in data set [5], the selectivity ratio at 72 h came out at 1.19.

For the molecule `N#Cc1cnc2ccc(Cl)cc2c1Nc1cccc(Cl)c1` [Compound 1e, 6-chloro-4-(3’-chlorophenylamino)quinoline-3-carbonitrile], the CC50 at 72 h in data set [1] worked out at 65.2 ± 18.5 µM; in data set [3], 89 ± 18 µM. Also, the inhibition of growth at 10 µM with T. cruzi Y amastigotes was 55.4 ± 7%. In data set [4], the IC50 is 15.4 ± 0.7 µM. Besides, the selectivity ratio at 72 h in data set [5] came to 4.2.

Turning to `N#Cc1cnc2ccc(Cl)cc2c1Nc1cccc(Br)c1` [Compound 1f, 4-(3’-bromophenylamino)-6-chloroquinoline-3-carbonitrile], the CC50 at 72 h in data set [1] was above 100 µM; in data set [3], 71 ± 26 µM. The inhibition of growth at 10 µM in the data set on T. cruzi Y amastigotes was determined as 60.4 ± 9%. Also, in data set [4], the IC50 turned out to be 21.2 ± 14.2 µM. In addition, the selectivity ratio at 72 h in data set [5] was above 4.7.
